Measured values published in ChEMBL document CHEMBL4041524, “Synthesis and Characterization of a Novel γ-Aminobutyric Acid Type A (GABAA) Receptor Ligand That Combines Outstanding Metabolic Stability, Pharmacokinetics, and Anxiolytic Efficacy” (J Med Chem, 2016).

Tested on: Rattus norvegicus
Test: Toxicity in water-deprived Sprague-Dawley rat assessed as effect on water drinking time during nonpunished period at 20 mg/kg, po by Vogel conflict test
Assay type: organism-based
Details: in vivo
Outline: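 Water-deprived male Sprague-Dawley rats (n = 6–8) drank during unpunished and punished periods, with licking suppressed by mild shock in punished periods. Compounds were given 30 min before testing. Analysis was ANOVA with Dunnett's test.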

CNC1=Nc2ccc(Cl)cc2C(c2ccccc2)=[N+]([O-])C1 [CHLORDIAZEPOXIDE]
Activity: Non-Toxic
